We go through 5 compounds from ChEMBL document CHEMBL5696444 (Nat Commun, 2017).

pIC50: −log10 of the molar value. Activity calls are given as the source filed them. No cut-off for these calls is given here.

One experiment has as its system HCT-116. Kind of experiment: Cytotoxicity against human HCT-116 cells assessed as inhibition of cell viability incubated for > 24 hrs. It counts as functional.
Experiment [1] concerns the target Dual specificity protein kinase CLK1 (Homo sapiens) (UniProt P49759). Kind of experiment: Inhibition of CLK (unknown origin) in human HCT-116 cells assessed as phospho SR level at 10 uM incubated for 6 hrs by immunoblot analysis. It counts as cell-based. An outline of the steps:
(§1)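 HCT116 cells were exposed to compound for 3 or 6 h, then lysed in 1× SDS sample buffer (0.16% SDS, Tris-HCl pH 6.8) and boiled 5 min. Lysates were run on 5–15% or 4–12% gradient gels and transferred to nitrocellulose or PVDF. Membranes were blocked in 5% milk or 3% BSA/TBS-T and probed overnight at 4 °C with anti-SR protein (16H3) or anti-phospho-SR (1H4, 1/1000), with GAPDH as loading control.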

Experiment [2] has the same target. The experiment can be described thus: Inhibition of CLK (unknown origin) in human HCT-116 cells assessed as SRSF1 level at 10 uM incubated for 6 hrs by immunoblot analysis. It is filed as cell-based. The method in brief: as §1
Experiment [3] has the same target. The experiment can be described thus: Inhibition of CLK (unknown origin) in human HCT-116 cells assessed as SRSF4 level at 10 uM incubated for 6 hrs by immunoblot analysis. It is filed as cell-based. The method in brief:
as §1

For experiment [4] the target is unchanged. The experiment can be described thus: Inhibition of CLK (unknown origin) in human HCT-116 cells assessed as SRSF6 level at 10 uM incubated for 6 hrs by immunoblot analysis. It counts as cell-based. An outline of the steps: as §1
In experiment [5] the target is Dual specificity protein kinase CLK2 (Homo sapiens, UniProt P49760). The experiment can be described thus: Inhibition of N-terminal FLAG-tagged human CLK2 using ULight MBP peptide as substrate incubated for 10 mins in presence of ATP incubated for 45 mins by LANCE Ultra kinase assay.
Dual specificity protein kinase CLK2, sequence (P49760 whole entry): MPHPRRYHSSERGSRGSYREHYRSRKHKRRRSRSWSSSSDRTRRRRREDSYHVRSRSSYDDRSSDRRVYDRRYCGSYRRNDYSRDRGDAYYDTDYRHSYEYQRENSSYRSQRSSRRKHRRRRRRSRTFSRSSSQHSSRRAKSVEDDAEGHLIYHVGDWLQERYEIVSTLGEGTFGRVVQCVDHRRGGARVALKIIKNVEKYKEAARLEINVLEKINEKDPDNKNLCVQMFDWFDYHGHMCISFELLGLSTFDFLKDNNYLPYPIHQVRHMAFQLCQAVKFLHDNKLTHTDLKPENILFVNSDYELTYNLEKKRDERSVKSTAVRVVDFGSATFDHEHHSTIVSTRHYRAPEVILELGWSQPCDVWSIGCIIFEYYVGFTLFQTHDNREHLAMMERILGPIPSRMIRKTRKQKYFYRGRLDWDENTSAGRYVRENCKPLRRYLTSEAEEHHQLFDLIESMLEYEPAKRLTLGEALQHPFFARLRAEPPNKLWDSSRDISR

Dual specificity protein kinase CLK1 (Homo sapiens), sequence (P49759 whole entry, looked up): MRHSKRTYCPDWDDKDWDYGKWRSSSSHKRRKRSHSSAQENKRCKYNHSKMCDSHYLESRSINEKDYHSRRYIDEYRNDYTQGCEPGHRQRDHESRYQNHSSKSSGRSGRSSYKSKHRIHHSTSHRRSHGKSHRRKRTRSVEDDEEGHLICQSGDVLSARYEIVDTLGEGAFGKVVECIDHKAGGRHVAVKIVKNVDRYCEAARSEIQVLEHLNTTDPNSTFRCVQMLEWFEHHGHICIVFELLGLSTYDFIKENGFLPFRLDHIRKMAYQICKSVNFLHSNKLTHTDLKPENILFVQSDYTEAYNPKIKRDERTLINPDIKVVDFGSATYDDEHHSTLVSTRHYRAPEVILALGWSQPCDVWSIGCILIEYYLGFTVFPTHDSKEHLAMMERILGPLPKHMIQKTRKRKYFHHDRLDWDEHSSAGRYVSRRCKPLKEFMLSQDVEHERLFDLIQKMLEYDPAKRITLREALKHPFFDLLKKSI

For `CCOC(=O)c1c(/C(C#N)=C\N)c2ccc(Cl)c(Cl)c2n1C`, the GI with HCT-116 was over 50 µM. Moreover, the inhibition result in experiment [1], in experiment [2], in experiment [3] and in experiment [4] was “Active” each time.
For the compound `CC(C)(CCc1nn[nH]n1)c1ccc(C(=O)Nc2cn3cc(C(F)(F)F)ccc3n2)cc1`, the pIC50 in experiment [5] is 6.44.
`CC(C)(CCc1nn[nH]n1)c1ccc(C(=O)Nc2cn3cc(-c4ccncc4)ccc3n2)cc1`: the pIC50 in experiment [5] is 7.30.
On the same count and under the same terms, next, `CCN1CCN(C(=O)C(C)(C)c2ccc(C(=O)Nc3cn4cc(-c5ccncc5)ccc4n3)cc2)CC1`: 7.82.
On to `CC(C)(C(=O)N1CCNCC1)c1ccc(C(=O)Nc2cn3cc(-c4ccncc4)ccc3n2)cc1`, for which the pIC50 in experiment [5] is 6.82.
